Activity calls are given as the source filed them. The rule behind the calls is not given here.

Data on 13 compounds can be found in ChEMBL document CHEMBL3046488, “Synthesis of 3-(4-Bromobenzyl)-5-(aryl methylene)-5H-furan-2-ones and their activity as inhibitors of the photosynthetic electron transport chain” (2007).

Test [1] relates to Spinacia oleracea. Put plainly: In vitro inhibition of basal rate of photosynthetic electron transport (Hill reaction) in active intact chloroplast thylakoid membrane of Spinacia oleracea (spinach) leaves assessed as light-driven ferricyanide reduction at 5 uM measured at 24 degC at 30 secs intervals for 10 min (reference value: 100 +/-3.1%). Details: scale not given: the % may be the effect or the level left.

The test system of test [2] is Spinacia oleracea. Put plainly: In vitro inhibition of basal rate of photosynthetic electron transport (Hill reaction) in active intact chloroplast thylakoid membrane of Spinacia oleracea (spinach) leaves assessed as light-driven ferricyanide reduction at 10 uM measured at 24 degC at 30 secs intervals for 10 min (reference value: 100 +/-3.1%). More on the design: scale not given: the % may be the effect or the level left.

The subject of test [3] is Auxenochlorella protothecoides. In words: In vivo inhibition of photosynthetic activity in intact Auxenochlorella protothecoides ATCC 30411 cells assessed as light-driven oxygen evolution rate at 100 uM measured at 24 degC every 15 sec upto 8 min by polarographic analysis in presence of 0.001% Triton X-100 (reference value: 100 +/-5.1%). In kind it is functional. Details: scale not given: the % may be the effect or the level left.

The subject of test [4] is Auxenochlorella protothecoides. Put plainly: In vivo inhibition of photosynthetic activity in intact Auxenochlorella protothecoides ATCC 30411 cells assessed as light-driven oxygen evolution rate at 10 uM measured at 24 degC every 15 sec upto 8 min by polarographic analysis in absence of detergent (reference value: 100 +/-5.9%). In kind it is functional. Details: scale not given: the % may be the effect or the level left.

Test [5] has as its system Auxenochlorella protothecoides. Put plainly: In vivo inhibition of photosynthetic activity in intact Auxenochlorella protothecoides ATCC 30411 cells assessed as light-driven oxygen evolution rate at 10 uM measured at 24 degC every 15 sec upto 8 min by polarographic analysis in presence of 0.001% Triton X-100 (reference value: 100 +/-5.1%). The class given is functional. Details: scale not given: the % may be the effect or the level left.

The test system of test [6] is Auxenochlorella protothecoides. In words: In vivo inhibition of photosynthetic activity in intact Auxenochlorella protothecoides ATCC 30411 cells assessed as light-driven oxygen evolution rate at 100 uM measured at 24 degC every 15 sec upto 8 min by polarographic analysis in absence of detergent (reference value: 100 +/-5.9%). In kind it is functional. Details: scale not given: the % may be the effect or the level left.

Test [7] concerns Spinacia oleracea. Put plainly: In vitro inhibition of phosphorylating electron transport in active intact chloroplast thylakoid membrane of Spinacia oleracea (spinach) leaves assessed as light-driven ferricyanide reduction at 10 uM measured at 24 degC at 30 secs intervals for 10 min (reference value: 100 +/-3.8%). More on the design: scale not given: the % may be the effect or the level left.

Test [8] deals with Spinacia oleracea. In words: In vitro inhibition of basal rate of photosynthetic electron transport (Hill reaction) in active intact chloroplast thylakoid membrane of Spinacia oleracea (spinach) leaves assessed as inhibition of light-driven ferricyanide reduction at >10 uM measured at 24 degC at 30 secs intervals for 10 min.
Test [9] relates to Spinacia oleracea. In words: In vitro inhibition of uncoupled electron transport in active intact chloroplast thylakoid membrane of Spinacia oleracea (spinach) leaves assessed as light-driven ferricyanide reduction at 10 uM measured at 24 degC at 30 secs intervals for 10 min (reference value: 100 +/-4.1%). Details: scale not given: the % may be the effect or the level left.
In test [10] the test system is Spinacia oleracea. Put plainly: In vitro inhibition of basal rate of photosynthetic electron transport (Hill reaction) in active intact chloroplast thylakoid membrane of Spinacia oleracea (spinach) leaves assessed as inhibition of light-driven ferricyanide reduction at 10 uM measured at 24 degC at 30 secs intervals for 10 min in presence of 0.25 to 1 mM uncoupler, NH4Cl. In short, it runs like this: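 A fixed compound concentration was tested in the spinach thylakoid ferricyanide-reduction assay at increasing NH4Cl (uncoupler) levels. Activity is expressed as % of untreated samples containing the same amount of uncoupler, mean ± SE over at least six replications from two independent experiments.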

For `O=C1OC(=Cc2ccc(F)cc2)C=C1Cc1ccc(Br)cc1`, the Activity in the test with Spinacia oleracea [1] is 74%; in the test with Spinacia oleracea [2], 68.5%.
Take `COc1ccc(OC)c(/C=C2\C=C(Cc3ccc(Br)cc3)C(=O)O2)c1`: the Activity in the test with Spinacia oleracea [1] turned out to be 94.1%; in the test with Spinacia oleracea [2], 71%.
With `Cc1cccc(/C=C2\C=C(Cc3ccc(Br)cc3)C(=O)O2)c1`, the Activity in the test with Spinacia oleracea [1] was 72.8%; in the test on Spinacia oleracea [2], 69.7%.
In the case of `CN(C)C(=O)Nc1ccc(Cl)c(Cl)c1` [DCMU], the Activity is 6.8% with Spinacia oleracea [1]; 4.9% in the test with Spinacia oleracea [2]; 20.7% in test [3]; 49.9% in [4]; 32.2% in test [5]; 38.5% in [6].
`O=C1OC(=Cc2cccc([N+](=O)[O-])c2)C=C1Cc1ccc(Br)cc1`: the Activity worked out at 72.6% with Spinacia oleracea [1] and 66.9% in the test with Spinacia oleracea [2].
Turning to `N#Cc1ccc(C=C2C=C(Cc3ccc(Br)cc3)C(=O)O2)cc1`, the Activity with Spinacia oleracea [1] stood at 100%; in the test with Spinacia oleracea [2], 101%.
Turning to `O=C1O/C(=C\c2ccc3c(c2)OCO3)C=C1Cc1ccc(Br)cc1`, the results for the Activity in the test on Spinacia oleracea [1] and in the test on Spinacia oleracea [2] were 91.1% and 91%, respectively.
For the compound `COc1cc(OC)c(/C=C2\C=C(Cc3ccc(Br)cc3)C(=O)O2)c(OC)c1`, the Activity with Spinacia oleracea [1] worked out at 84.2%; in the test on Spinacia oleracea [2], 79.9%.
As to `O=C1OC(=Cc2ccccc2)C=C1Cc1ccc(Br)cc1`, the Activity came out at 47.9% in the test with Spinacia oleracea [7]; 54.1% with Spinacia oleracea [1]; 42.9% with Spinacia oleracea [2]; 74.2% in test [3]; 95.6% in the test with Spinacia oleracea [9]; 82.6% in test [6]. Besides, the inhibition result with Spinacia oleracea [8] and with Spinacia oleracea [10] was “inactive” each time.
Regarding `O=C1OC(=Cc2ccc(Br)cc2)C=C1Cc1ccc(Br)cc1`, the Activity in the test on Spinacia oleracea [1] was found to be 95.4%; in the test on Spinacia oleracea [2], 92%.
The like results for `CN(C)c1ccc(C=C2C=C(Cc3ccc(Br)cc3)C(=O)O2)c(Cl)c1` were, in that order, 94.7% and 91%.
As for `O=C1OC(=Cc2ccc(Cl)cc2)C=C1Cc1ccc(Br)cc1`, the Activity in the test on Spinacia oleracea [1] turned out to be 94.1%; with Spinacia oleracea [2], 89.4%.
Regarding `O=C1OC(=Cc2ccc(C(F)(F)F)cc2)C=C1Cc1ccc(Br)cc1`, the Activity with Spinacia oleracea [7] is 52.1%; in the test with Spinacia oleracea [1], 71.7%; with Spinacia oleracea [2], 48.8%; in test [3], 89.5%; in the test on Spinacia oleracea [9], 79.8%; in test [6] it was 94.5%. Besides, the inhibition result in the test with Spinacia oleracea [8] was “inactive”.
